Laboratory results published in ChEMBL document CHEMBL3804777, “Identification and Preclinical Pharmacology of BMS-986104: A Differentiated S1P1 Receptor Modulator in Clinical Trials” (ACS Med Chem Lett, 2016).

Experiments:
[1] = biological target: T1, Sphingosine 1-phosphate receptor 3 (Homo sapiens, UniProt Q99500); assay: Agonist activity at human S1P3 receptor by GTPgammaS binding assay; format: functional
Heart [2] = assay: Toxicity in guinea pig heart assessed as reduction in ventricular rate at 1000 nM after 10 mins by ECG analysis; format: tissue-based, Cavia porcellus, Cardiac ventricle; details: 1 µM
In short: (§1)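 Isolated guinea pig hearts perfused with the phosphate at the stated concentrations; ventricular rate and atrioventricular conduction (third-degree AV block) monitored.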

[3] = biological target: T1, Sphingosine 1-phosphate receptor 3; assay: Antagonist activity at human S1P3 receptor by GTPgammaS binding assay; format: functional
Heart [4] = assay: Toxicity in guinea pig heart assessed as reduction in ventricular rate at 100 nM after 10 mins by ECG analysis; format: tissue-based, Cavia porcellus, Cardiac ventricle; details: 0.1 µM; in short: as §1
Heart [5] = assay: Toxicity in guinea pig heart assessed as third degree AV block at 1000 nM after 10 mins by ECG analysis; format: tissue-based, Cavia porcellus; details: 1 µM; in short: as §1
[6] = biological target: T2, Sphingosine 1-phosphate receptor 4 (Homo sapiens, UniProt O95977); assay: Agonist activity at human S1P4 receptor by GTPgammaS binding assay; format: functional
T2 sequence (O95977 whole entry): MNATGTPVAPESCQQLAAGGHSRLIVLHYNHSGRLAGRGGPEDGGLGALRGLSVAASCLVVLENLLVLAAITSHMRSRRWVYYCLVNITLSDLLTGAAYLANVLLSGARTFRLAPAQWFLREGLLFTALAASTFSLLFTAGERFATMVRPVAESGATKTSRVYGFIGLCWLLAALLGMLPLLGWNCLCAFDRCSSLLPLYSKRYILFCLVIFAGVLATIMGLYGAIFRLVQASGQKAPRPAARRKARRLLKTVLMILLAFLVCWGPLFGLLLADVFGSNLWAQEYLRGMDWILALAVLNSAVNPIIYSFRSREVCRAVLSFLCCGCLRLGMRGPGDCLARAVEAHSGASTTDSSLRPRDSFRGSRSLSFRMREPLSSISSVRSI

[7] = biological target: T3, Sphingosine 1-phosphate receptor 1 (Homo sapiens, UniProt P21453); assay: Agonist activity at human S1P1 receptor expressed in CHO cells assessed as ERK phosphorylation after 7 mins by alphaLISA; format: cell-based
T3 sequence (P21453 whole entry): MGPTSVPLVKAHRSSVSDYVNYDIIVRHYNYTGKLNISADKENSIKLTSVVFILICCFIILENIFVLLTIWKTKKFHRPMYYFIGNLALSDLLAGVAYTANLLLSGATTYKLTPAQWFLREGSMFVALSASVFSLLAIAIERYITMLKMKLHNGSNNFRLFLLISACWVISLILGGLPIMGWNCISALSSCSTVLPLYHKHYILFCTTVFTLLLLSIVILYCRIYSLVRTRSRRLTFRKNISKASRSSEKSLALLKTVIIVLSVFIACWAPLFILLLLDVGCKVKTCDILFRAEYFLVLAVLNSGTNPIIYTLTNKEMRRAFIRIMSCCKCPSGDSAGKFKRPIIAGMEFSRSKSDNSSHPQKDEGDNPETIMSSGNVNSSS

[8] = biological target: T3, Sphingosine 1-phosphate receptor 1; assay: Agonist activity at human S1P1 receptor expressed in CHO cells assessed as cAMP accumulation after 30 mins by HTRF analysis; format: functional, cell-based
[9] = biological target: Sphingosine 1-phosphate receptor 5 (Homo sapiens, UniProt Q9H228); assay: Agonist activity at human S1P5 receptor by GTPgammaS binding assay; format: functional
Sequence of Sphingosine 1-phosphate receptor 5 (Q9H228 whole entry): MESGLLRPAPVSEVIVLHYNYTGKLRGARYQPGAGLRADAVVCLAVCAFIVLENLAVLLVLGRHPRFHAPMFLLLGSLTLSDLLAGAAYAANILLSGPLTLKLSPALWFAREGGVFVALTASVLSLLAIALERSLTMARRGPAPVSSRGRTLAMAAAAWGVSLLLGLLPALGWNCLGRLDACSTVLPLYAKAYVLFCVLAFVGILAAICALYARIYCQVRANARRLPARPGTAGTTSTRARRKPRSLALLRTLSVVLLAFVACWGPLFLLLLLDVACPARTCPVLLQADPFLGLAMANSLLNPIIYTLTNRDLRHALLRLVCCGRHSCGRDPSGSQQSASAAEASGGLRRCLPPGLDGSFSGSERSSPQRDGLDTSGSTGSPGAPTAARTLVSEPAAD

[10] = biological target: T3, Sphingosine 1-phosphate receptor 1; assay: Agonist activity at human S1P1 receptor expressed in CHO cells co-expressing GFP assessed as cellular internalization after 45 mins by Hoechst assay; format: cell-based
[11] = Toxicity in human-inducible pluripotent stem cell-derived Cardiomyocyte assessed as reduction in cardiomyocyte beating at 1 nM after 2 hrs; details: cardiac muscle cell, 0.001 µM
In short: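 Cultured human iPSC-derived cardiomyocytes expressing S1P1 and S1P3, exposed to a range of concentrations of the phosphate; beating rate measured and the no-effect concentration determined.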

Mus musculus [12] = assay: Reduction of blood lymphocyte level in BALB/c mouse administered through oral gavage after 24 hrs by hematology analysis; format: functional, organism-based
Heart [13] = assay: Toxicity in guinea pig heart assessed as third degree AV block at 100 nM after 10 mins by ECG analysis; format: tissue-based, Cavia porcellus; details: 0.1 µM; in short: as §1
[14] = Drug metabolism in BALB/c mouse whole blood assessed as whole blood phosphate area ratio at 10 uM after 4 hrs by LC/MS/MS analysis; format: ADME, tissue-based
In short: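 Mouse whole blood incubated with the amino-alcohol prodrug; phosphorylated product measured by LC/MS/MS after 4 h to give the relative extent of phosphate ester formation.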

Blood [15] = assay: Drug metabolism in BALB/c mouse blood assessed as formation of phosphate ester metabolite at 10 mg/kg administered through oral gavage after 24 hrs by LC/MS/MS analysis; format: ADME, organism-based; details: in vivo
In short: (§2)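 Mouse PK study: alcohol prodrug given orally at 10 mg/kg, and formation of the phosphate metabolite in blood measured.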

Mus musculus [16] = assay: Reduction of blood lymphocyte level in BALB/c mouse at 1 mg/kg administered through oral gavage after 24 hrs by hematology analysis; format: functional; design: scale not given: the % may be the effect or the level left
In short: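 Mice given a single oral 1 mg/kg dose; circulating lymphocytes counted 24 h later as the pharmacodynamic marker.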

Blood [17] = assay: Drug metabolism in BALB/c mouse blood assessed as formation of phosphate ester metabolite at 10 mg/kg administered through oral gavage after 4 hrs by LC/MS/MS analysis; format: ADME, organism-based; details: in vivo; in short: as §2
Blood [18] = assay: Drug metabolism in BALB/c mouse blood assessed as formation of phosphate metabolite at 1 mg/kg administered through oral gavage after 24 hrs by LC/MS/MS analysis; format: ADME, organism-based; details: in vivo
In short: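 Single oral 1 mg/kg dose in mice; phosphate level in blood determined at 24 h postdose.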

T1 sequence (Q99500 whole entry): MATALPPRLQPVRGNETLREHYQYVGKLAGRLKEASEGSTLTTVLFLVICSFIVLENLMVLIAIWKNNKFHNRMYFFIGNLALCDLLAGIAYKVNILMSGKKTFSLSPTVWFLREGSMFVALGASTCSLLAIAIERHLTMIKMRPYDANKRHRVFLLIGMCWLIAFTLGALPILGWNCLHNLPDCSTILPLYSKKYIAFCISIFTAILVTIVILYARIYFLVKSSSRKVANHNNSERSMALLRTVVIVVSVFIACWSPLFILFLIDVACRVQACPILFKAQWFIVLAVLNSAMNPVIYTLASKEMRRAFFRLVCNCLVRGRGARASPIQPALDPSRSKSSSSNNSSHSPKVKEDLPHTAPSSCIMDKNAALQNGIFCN

For `CCCCCC[C@@H]1CCc2cc([C@H]3CC[C@](N)(COP(=O)(O)O)C3)ccc2C1`, the EC50 [1] was greater than 1000 nM, the Activity (Heart [2]) was “Toxic” and the IC50 [3] was greater than 1000 nM. The Activity (Heart [4]) was “Non-toxic”, the Activity (Heart [5]) was “Toxic” and the EC50 [6] was 10.5 nM. For the same molecule, the EC50 [7] was 8.16 nM, the EC50 [8] was 0.006 nM and the EC50 [9] was 10.7 nM. The EC50 [10] was 0.114 nM, the Activity [11] was “Non-toxic” and the EC50 (Mus musculus [12]) was 7.9 nM. The ED50 (Mus musculus [12]; po) was 0.12 mg/kg and the Activity (Heart [13]) was “Non-toxic”.
Molecule `CCCCCCC1CCc2cc(C3CCC(N)(CO)C3)ccc2C1` (stereo in doubt; 3c) has a Ratio [14] of 0.14, a Drug metabolism (Blood [15]) of 46 nM and an Activity (Mus musculus [16]) of 18%. For the same molecule, the Drug metabolism (Blood [17]) was 12 nM.
`CCCCCCC1CCc2cc(C3CCC(N)(CO)C3)ccc2C1` (stereo in doubt; 3g) gave a Ratio [14] of 0.02.
Work on `CCCCCCC1CCc2cc(C3CCC(N)(CO)C3)ccc2C1` (stereo in doubt; 3f) yielded a Ratio [14] of 0.6 and an Activity (Mus musculus [16]) of 80%.
With `CCCCCCC1CCc2cc(C3CCC(N)(CO)C3)ccc2C1` (stereo in doubt; 3e) the Ratio [14] was 0.03.
Molecule `CCCCCCC1CCc2cc(C3CCC(N)(CO)C3)ccc2C1` (stereo in doubt; 3b) has a Ratio [14] of 1.6, a Drug metabolism (Blood [18]) of 47 nM and a Drug metabolism (Blood [15]) of 475 nM. It also gave an Activity (Mus musculus [16]) of 90% and a Drug metabolism (Blood [17]) of 67 nM.
